ChEMBL document CHEMBL1139778, “Synthesis and biological evaluation of cinnamyl compounds as potent antitumor agents” (Bioorg Med Chem Lett, 2007)
The source made the active and inactive calls. The rule behind the calls is not given here.

Legend:
SW-620 [1] = assay: Cell cycle arrest in human SW620 cells assessed as accumulation at S phase at 20 uM after 24 hrs by flow cytometry; type: functional
How it was run: (§1)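 After treatment, cells harvested at 24 h, trypsinized, washed with PBS, fixed overnight in ice-cold 70% EtOH, then treated with RNase A 100 µg/mL at 37 °C for 30 min. Stained with propidium iodide (final 50 µg/mL). DNA content of 20,000 fixed cells read by flow cytometry (FACScalibur); phase distribution from cell cycle modelling.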

SW-620 [2] = assay: Cell cycle arrest in human SW620 cells assessed as accumulation at G2/M phase at 20 uM after 24 hrs by flow cytometry; type: functional; how it was run: as §1
A549 = assay: Growth inhibition of human A549 cells after 24 hrs by ELISA; type: functional; settings: A549, 24 h
SW-620 [3] = assay: Cell cycle arrest in human SW620 cells assessed as accumulation at G0/G1 phase at 20 uM after 24 hrs by flow cytometry; type: functional; how it was run: as §1
[4] = Growth inhibition of human […] cells after 24 hrs by ELISA; type: functional
HCT-116 [5] = assay: Induction of caspase 3 cleavage in human HCT116 cells at 20 uM after 24 hrs; type: functional, cell-based
How it was run: (§2)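 HCT116 cells treated for 24 h, lysed in RIPA buffer; 40 µg lysate resolved by 15% SDS–PAGE, blotted to PVDF, blocked in 5% milk/TBS-T. Primary antibodies 2 h at room temperature, HRP goat anti-rabbit secondary, chemiluminescent detection on X-ray film for PARP and caspase-3 cleavage.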

HCT-116 [6] = assay: Induction of PARP cleavage in human HCT116 cells at 20 uM after 24 hrs; type: functional, cell-based; how it was run: as §2
HCT-116 [7] = assay: Cell cycle arrest in human HCT116 cells assessed as accumulation at S phase at 20 uM after 24 hrs by flow cytometry; type: functional; how it was run: as §1
HCT-116 [8] = assay: Cell cycle arrest in human HCT116 cells assessed as accumulation at S phase at 40 uM after 24 hrs by flow cytometry; type: functional; how it was run: as §1
SW-620 [9] = assay: Antitumor activity against human SW620 cells in nude mouse assessed as tumor volume on day 9 at 50 mg/kg, […]; type: functional; settings: route intraperitoneal
SW-620 [10] = assay: Antitumor activity against human SW620 cells in nude mouse assessed as tumor volume on day 5 at 50 mg/kg, […]; type: functional; settings: route intraperitoneal
HCT-116 [11] = assay: Cell cycle arrest in human HCT116 cells assessed as accumulation at G0/G1 phase at 20 uM after 24 hrs by flow cytometry; type: functional; how it was run: as §1
HCT-116 [12] = assay: Growth inhibition of human HCT116 cells after 24 hrs by ELISA; type: functional; settings: HCT-116, 24 h
[13] = system: SW620 (human colon adenocarcinoma); assay: Induction of apoptosis in human SW620 cells at 30 uM after 24 hrs
SW-620 [14] = assay: Cell cycle arrest in human SW620 cells assessed as accumulation at subG1 phase at 40 uM after 24 hrs by flow cytometry; type: functional; how it was run: as §1
HCT-116 [15] = assay: Cell cycle arrest in human HCT116 cells assessed as accumulation at G2/M phase at 40 uM after 24 hrs by flow cytometry; type: functional; how it was run: as §1
NCI-H23 = assay: Growth inhibition of human NCI-H23 cells after 24 hrs by ELISA; type: functional; settings: NCI-H23, 24 h
SW-620 [16] = assay: Cell cycle arrest in human SW620 cells assessed as accumulation at S phase at 40 uM after 24 hrs by flow cytometry; type: functional; how it was run: as §1
SW-620 [17] = assay: Cell cycle arrest in human SW620 cells assessed as accumulation at G0/G1 phase at 30 uM after 24 hrs by flow cytometry; type: functional; how it was run: as §1
SW-620 [18] = assay: Cell cycle arrest in human SW620 cells assessed as accumulation at subG1 phase at 20 uM after 24 hrs by flow cytometry; type: functional; how it was run: as §1
HCT-116 [19] = assay: Cell cycle arrest in human HCT116 cells assessed as accumulation at G0/G1 phase at 30 uM after 24 hrs by flow cytometry; type: functional; how it was run: as §1
SW-620 [20] = assay: Cell cycle arrest in human SW620 cells assessed as accumulation at G2/M phase at 30 uM after 24 hrs by flow cytometry; type: functional; how it was run: as §1
HCT-116 [21] = assay: Cell cycle arrest in human HCT116 cells assessed as accumulation at subG1 phase at 40 uM after 24 hrs by flow cytometry; type: functional; how it was run: as §1
SW-620 [22] = assay: Cell cycle arrest in human SW620 cells assessed as accumulation at G0/G1 phase at 40 uM after 24 hrs by flow cytometry; type: functional; how it was run: as §1
SW-620 [23] = assay: Antitumor activity against human SW620 cells in nude mouse assessed as tumor volume on day 12 at 50 mg/kg, […]; type: functional; settings: route intraperitoneal
HCT-116 [24] = assay: Cell cycle arrest in human HCT116 cells assessed as accumulation at G2/M phase at 20 uM after 24 hrs by flow cytometry; type: functional; how it was run: as §1
SW-620 [25] = assay: Antitumor activity against human SW620 cells in nude mouse assessed as tumor volume on day 14 at 50 mg/kg, ip for 20 days; type: organism-based; design: dose 50 mg/kg, route intraperitoneal; settings: in vivo
How it was run: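 SW620 human colon adenocarcinoma cells (3 × 10⁷ cells/mL) implanted subcutaneously in right flank of nude mice on day 0. Compound in 0.5% Tween 80 given ip at 50 mg/kg per day; vehicle control and doxifluridine 50 mg/kg reference; 8 mice per group. Tumor volume estimated as length × width × height/2; mice sacrificed on day 14.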

HCT-116 [26] = assay: Cell cycle arrest in human HCT116 cells assessed as accumulation at G2/M phase at 30 uM after 24 hrs by flow cytometry; type: functional; how it was run: as §1
SK-OV-3 = assay: Growth inhibition of human SKOV3 cells after 24 hrs by ELISA; type: functional; settings: SK-OV-3, 24 h
HCT-116 [27] = assay: Cell cycle arrest in human HCT116 cells assessed as accumulation at subG1 phase at 30 uM after 24 hrs by flow cytometry; type: functional; how it was run: as §1
SW-620 [28] = assay: Antitumor activity against human SW620 cells in nude mouse assessed as tumor volume on day 7 at 50 mg/kg, […]; type: functional; settings: route intraperitoneal
SW-620 [29] = assay: Cell cycle arrest in human SW620 cells assessed as accumulation at subG1 phase at 30 uM after 24 hrs by flow cytometry; type: functional; how it was run: as §1
SW-620 [30] = assay: Cell cycle arrest in human SW620 cells assessed as accumulation at S phase at 30 uM after 24 hrs by flow cytometry; type: functional; how it was run: as §1
HCT-116 [31] = assay: Cell cycle arrest in human HCT116 cells assessed as accumulation at subG1 phase at 20 uM after 24 hrs by flow cytometry; type: functional; how it was run: as §1
HCT-116 [32] = assay: Cell cycle arrest in human HCT116 cells assessed as accumulation at G0/G1 phase at 40 uM after 24 hrs by flow cytometry; type: functional; how it was run: as §1
HCT-116 [33] = assay: Cell cycle arrest in human HCT116 cells assessed as accumulation at S phase at 30 uM after 24 hrs by flow cytometry; type: functional; how it was run: as §1
SW-620 [34] = assay: Cell cycle arrest in human SW620 cells assessed as accumulation at G2/M phase at 40 uM after 24 hrs by flow cytometry; type: functional; how it was run: as §1

## O=C(/C=C/c1ccccc1OC(=O)c1ccccc1)NOC(=O)N1CCOCC1
SW-620 [1]
  Activity: 27.79%
SW-620 [2]
  Activity: 22.33%
A549
  GI50: 25.2 µM
SW-620 [3]
  Activity: 48.88%
[4]
  GI50: 5.8 µM
HCT-116 [5]
  Activity: Active
HCT-116 [6]
  Activity: Active
HCT-116 [7]
  Activity: 22.05%
HCT-116 [8]
  Activity: 26.88%
SW-620 [9]
  Activity: 17.3 mm3
SW-620 [10]
  Activity: 1.4 mm3
HCT-116 [11]
  Activity: 42.72%
HCT-116 [12]
  GI50: 12.5 µM
[13]
  Activity: Active
SW-620 [14]
  Activity: 12.7%
HCT-116 [15]
  Activity: 42.06%
NCI-H23
  GI50: 12.9 µM
SW-620 [16]
  Activity: 26.52%
SW-620 [17]
  Activity: 46.46%
SW-620 [18]
  Activity: 3.03%
HCT-116 [19]
  Activity: 41.4%
SW-620 [20]
  Activity: 26.41%
HCT-116 [21]
  Activity: 36.83%
SW-620 [22]
  Activity: 33.34%
SW-620 [23]
  Activity: 45 mm3
HCT-116 [24]
  Activity: 35.23%
SW-620 [25]
  Activity: 89 mm3
HCT-116 [26]
  Activity: 38.22%
SK-OV-3
  GI50: 12.7 µM
HCT-116 [27]
  Activity: 39.14%
SW-620 [28]
  Activity: 4.3 mm3
SW-620 [29]
  Activity: 3.5%
SW-620 [30]
  Activity: 26.12%
HCT-116 [31]
  Activity: 32.36%
HCT-116 [32]
  Activity: 31.06%
HCT-116 [33]
  Activity: 20.39%
SW-620 [34]
  Activity: 40.14%

## CC(=O)ONC(=O)/C=C/c1ccccc1OC(=O)c1ccccc1
A549
  GI50: 30.2 µM
[4]
  GI50: 18.6 µM
HCT-116 [12]
  GI50: 21.3 µM
NCI-H23
  GI50: 26.3 µM
SK-OV-3
  GI50: 16.8 µM

## CN1CCN(C(=O)/C=C/c2ccccc2OC(=O)c2ccccc2)CC1
A549
  GI50: > 100 µM
[4]
  GI50: > 100 µM
HCT-116 [12]
  GI50: > 100 µM
NCI-H23
  GI50: > 100 µM
SK-OV-3
  GI50: > 100 µM

## CN1CCN(C(=O)ONC(=O)/C=C/c2ccccc2OC(=O)c2ccccc2)CC1
A549
  GI50: > 100 µM
[4]
  GI50: 89.3 µM
HCT-116 [12]
  GI50: 40.4 µM
NCI-H23
  GI50: 45.2 µM
SK-OV-3
  GI50: > 100 µM

## O=C(/C=C/c1ccccc1OC(=O)c1ccccc1)NO
A549
  GI50: 44.9 µM
[4]
  GI50: 20.2 µM
HCT-116 [12]
  GI50: 11.2 µM
NCI-H23
  GI50: 17.5 µM
SK-OV-3
  GI50: 35.3 µM

## CO/N=C/C=C/c1ccccc1OC(=O)c1ccccc1
A549
  GI50: > 100 µM
[4]
  GI50: > 100 µM
HCT-116 [12]
  GI50: > 100 µM
NCI-H23
  GI50: > 100 µM
SK-OV-3
  GI50: > 100 µM

## O=C(/C=C/c1ccccc1OC(=O)c1ccccc1)NOC(=O)c1ccccc1
A549
  GI50: 8.8 µM
[4]
  GI50: 3.2 µM
HCT-116 [12]
  GI50: 13.6 µM
NCI-H23
  GI50: 18.2 µM
SK-OV-3
  GI50: 12.9 µM

## O=C(/C=C/c1ccccc1O)NO
A549
  GI50: 55.2 µM
[4]
  GI50: 49.8 µM
HCT-116 [12]
  GI50: 16.8 µM
NCI-H23
  GI50: 27.8 µM
SK-OV-3
  GI50: 50.4 µM

## C[C@H]1O[C@@H](n2cc(F)c(=O)[nH]c2=O)[C@H](O)[C@@H]1O [DOXIFLURIDINE]
SW-620 [9]
  Activity: 41.4 mm3
SW-620 [10]
  Activity: 3.8 mm3
SW-620 [23]
  Activity: 77.9 mm3
SW-620 [25]
  Activity: 120.7 mm3
SW-620 [28]
  Activity: 15 mm3

## O=C(Cl)/C=C/c1ccccc1OC(=O)c1ccccc1
A549
  GI50: > 100 µM
[4]
  GI50: > 100 µM
HCT-116 [12]
  GI50: > 100 µM
NCI-H23
  GI50: > 100 µM
SK-OV-3
  GI50: > 100 µM

## COc1ccccc1/C=C/C(=O)NO
A549
  GI50: 53.5 µM
[4]
  GI50: 16.8 µM
HCT-116 [12]
  GI50: 15.3 µM
NCI-H23
  GI50: 26.9 µM
SK-OV-3
  GI50: 48.8 µM
